Measured values gathered from unrelated publications.
Protocols differ between the studies behind these lines.
Target: Insulin receptor (INSR, Homo sapiens, UniProt P06213)

CCCCC(=O)Nc1ccc(-c2ccc3ncn(CCC)c(=O)c3c2)cn1 — remaining binding (binding; competition with immobilised ligand; 0.5 µM): 100%
COc1ccc2[nH]c3c4[nH]c5ccc(OC)cc5c4c4c(c3c2c1)C(=O)NC4=O — remaining binding (binding; 1 µM): 66%
N#Cc1ccc(NC(=O)Nc2ccccc2)cc1 — remaining binding (cell-free assay; competition with immobilised ligand; 25 µM): 89%
CC#CC(=O)N1CCC[C@H]1c1nc(-c2ccc(C(=O)Nc3ccccn3)cc2)c2c(N)nccn12 — inhibition (enzyme activity; inhibitor; 1 µM): 0%
C[C@H]1CC[C@H](n2c3cnccc3c3cnc(Nc4ccc5c(n4)CCN(C(=O)CO)C5)nc32)CC1 — remaining binding (binding; 1 µM): 96%
C1=C/COCc2cc(ccc2OCCN2CCCC2)Nc2nccc(n2)-c2cccc(c2)COC/1 — remaining binding (binding; 0.1 µM): 83%
C=CC(=O)N1CCC([C@@H]2CCNc3c(C(N)=O)c(-c4ccc(Oc5ccccc5)cc4)nn32)CC1 — inhibition (cell-free assay; 1 µM): 0%
COc1ccc2oc(-c3ccc4nc(N)oc4c3)c/c(=N\c3ccccc3NC(=O)CCN)c2c1 — remaining binding (binding; 1 µM): 85%
